High-throughput results deposited in PubChem BioAssay by several laboratories.
APOBEC3A inh – APOBEC3A ssDNA deaminase inhibitors, primary screen, selectivity assay for APOBEC3G inhibitor project, biochemical, FAM/TAMRA oligo cleavage fluorescence; recombinant A3A, FAM/TAMRA ssDNA deamination fluorescence; inhibition, % at 20 µM; 0.41% of 330,000 active; AID 493011, 2011;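 active = at least 40% inhibition at 20 µM here, with at most 30% in a related deaminase screen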;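 also: plate controls were A3A with DMSO for no effect and wells lacking A3A enzyme for full effect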
HCV core dimer – inhibitors of HCV core protein dimerization, primary screen, biochemical, TR-FRET, high-throughput; TR-FRET GST/Flag-core106 dimerization, 1536-well; inhibition, % at 5 µM; 0.33% of 300,000 active; AID 1899, 2009;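 active = inhibition above the mean of all tested compounds plus 3 SD, set per screening campaign, cut at about 45% in these data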
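Material: Tagged HCV core106 pair (GST and Flag) | Amount: GST-core106 13.5 nM, Flag-core106 17 nM | Medium: KF-containing HEPES buffer, pH 7.45, DTT, CHAPS, BSA | Reagent: Eu donor and XL665 acceptor anti-tag antibodies | Schedule: 4 h at 22.5 °C | Technique: Time-resolved FRET, ex 340 nm, em 617 and 671 nm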
PRMT1 inh – PRMT1 methyltransferase inhibitors, primary screen, biochemical, fluorescence polarization; AID 652257, 2013; recombinant PRMT1, activity-based probe fluorescence polarization; inhibition, % at 2.79 µM; 1.3% of 370,000 active; Protein arginine N-methyltransferase 1 (Homo sapiens), Q99873;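 active = inhibition above about 21% made by adding two undisclosed values, limit read from the data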
HCV NS3 hel inh – inhibitors of HCV NS3 helicase, primary screen, biochemical, Cy5 molecular beacon fluorescence | NS3 helicase DNA unwinding | inhibition, % at 10.9 µM | 0.56% of 290,000 active | Hepatitis C virus NS3 helicase | AID 1800, 2009;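 active = inhibition above the mean of all tested compounds plus 3 SD, set per campaign, cut at about 35% in these data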;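 also: 0% = DMSO wells and 100% = thioflavine S control wells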
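assay system = NS3 helicase fragment of HCV | buffer or medium = MOPS pH 6.5, MgCl2, DTT, Tween20, BSA | timing = 60 min unwinding reaction at 25 °C after ATP addition | signal = Cy5 beacon fluorescence read at start and 1 h | read-out basis = % inhibition of unwinding | control set = low DMSO, high thioflavine S at 110 µM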
ABHD5-PLIN5 inh – ABHD5-PLIN5 interaction inhibitors, primary screen, cell lysate, split luciferase complementation, luminescence. 0.78% of 360,000 active. AID 602281, 2012. Perilipin-5 (Homo sapiens) + 1-acylglycerol-3-phosphate O-acyltransferase ABHD5 (Homo …. Split G. princeps luciferase complementation, 4 h. inhibition, % at 4 µM;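 active = inhibition above the mean inhibition across every tested compound plus 3 SD, cut at about 22% in these data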;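 also: 0% = DMSO only wells and the 100% control is not disclosed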
Target sequence (Q00G26 whole entry, looked up): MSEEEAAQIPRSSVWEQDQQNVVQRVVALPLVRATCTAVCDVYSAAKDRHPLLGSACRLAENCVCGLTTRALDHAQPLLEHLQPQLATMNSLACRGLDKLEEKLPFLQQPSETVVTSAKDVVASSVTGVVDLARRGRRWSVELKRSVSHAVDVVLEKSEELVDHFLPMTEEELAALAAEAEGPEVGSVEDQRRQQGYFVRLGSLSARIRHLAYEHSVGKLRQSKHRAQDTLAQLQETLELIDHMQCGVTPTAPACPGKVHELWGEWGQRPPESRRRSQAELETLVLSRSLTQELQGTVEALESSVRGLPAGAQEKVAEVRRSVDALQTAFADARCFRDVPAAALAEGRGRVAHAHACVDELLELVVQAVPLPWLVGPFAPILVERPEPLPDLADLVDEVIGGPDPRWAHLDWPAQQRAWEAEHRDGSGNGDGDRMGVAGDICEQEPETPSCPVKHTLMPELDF
Target sequence (Q8WTS1 whole entry, looked up): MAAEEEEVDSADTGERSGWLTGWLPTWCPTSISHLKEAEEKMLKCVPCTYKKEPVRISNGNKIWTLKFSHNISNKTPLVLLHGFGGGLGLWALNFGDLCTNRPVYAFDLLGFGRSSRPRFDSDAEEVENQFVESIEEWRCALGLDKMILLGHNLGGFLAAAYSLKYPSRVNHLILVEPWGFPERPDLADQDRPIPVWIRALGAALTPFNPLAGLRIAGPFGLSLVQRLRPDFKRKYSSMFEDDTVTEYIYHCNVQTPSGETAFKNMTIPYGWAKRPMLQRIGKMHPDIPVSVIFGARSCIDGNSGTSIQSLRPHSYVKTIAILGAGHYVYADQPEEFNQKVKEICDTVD
APOBEC3G inh – APOBEC3G DNA deaminase inhibitors, primary screen, biochemical, fluorescence, single-stranded DNA substrate, uHTS | DNA dC->dU-editing enzyme APOBEC-3G (Homo sapiens), Q9HC16 | recombinant A3G, ssDNA deamination FAM/TAMRA fluorescence | inhibition, % at 20 µM | 0.28% of 330,000 active;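 active = inhibition of at least 40% at 20 µM, with no more than 30% in the related APOBEC3A deaminase screen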;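 also: plate controls were DMSO wells with A3G for no effect and wells lacking A3G enzyme for full effect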
NS3 hel confirm – HCV NS3 helicase inhibitors, retest, confirmation, biochemical, Cy5 molecular beacon fluorescence, triplicate. shares compounds with HCV NS3 hel inh. NS3 helicase DNA unwinding. inhibition, % at 10.9 µM. 31% of 1,600 active;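 active = inhibition above the mean of all tested compounds plus 3 SD, cutoff set per campaign, cut at about 36% in these data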
FID counter trip – compounds displacing fluorescent DNA intercalator, artefact control for HCV NS3 helicase inhibitor project, biochemical, FID fluorescence, triplicate. shares compounds with HCV NS3 hel inh. DNA fluorescent intercalator displacement. inhibition, % at 7.9 µM. 4% of 1,600 active. AID 1945, 2009; in the data active = inhibition above about 37%;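 also: 0% = vehicle and 100% = reference compound; higher means more displacement of ethidium bromide from the DNA hairpin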
DNA FID DR – compounds displacing fluorescent intercalator from DNA, dose response, counter-screen for HCV NS3 helicase inhibitor project, biochemical, fluorescence | shares compounds with HCV NS3 hel inh | fluorescent intercalator displacement from DNA | IC50, µM | 120 tested, under 10 active; call rule not given here
Active calls of the source: *. Shown are actives, neighbours in structure and some others; about 2.9% of the full set was active somewhere.

O=c1cc(-c2ccco2)nc(SCc2cccc(Cl)c2)[nH]1 was read as APOBEC3A inh 1, HCV core dimer 4, PRMT1 inh 6, HCV NS3 hel inh 45*, ABHD5-PLIN5 inh 6, APOBEC3G inh 7, NS3 hel confirm 9 and FID counter trip -9.
`Cn1c(SCc2n[nH]c(=S)n2-c2ccccc2)nnc1-c1ccccc1` gave APOBEC3A inh -5, HCV core dimer -9, PRMT1 inh 1, HCV NS3 hel inh 47*, ABHD5-PLIN5 inh 5, APOBEC3G inh 12, NS3 hel confirm -5 and FID counter trip -3.
`Cn1cccc1CC(=O)NNC(=S)Nc1ccccc1Cl` gave APOBEC3A inh -2, HCV core dimer 14, PRMT1 inh 1, HCV NS3 hel inh 46*, ABHD5-PLIN5 inh -5, APOBEC3G inh -12, NS3 hel confirm -9 and FID counter trip 13.
COc1cc2cc3c(N)c(C(=O)NCc4ccco4)sc3nc2cc1OC was read as APOBEC3A inh -1, HCV core dimer -36, HCV NS3 hel inh 9, ABHD5-PLIN5 inh 9 and APOBEC3G inh 4.
`CC(C)CSC1=NSC2=NC(=O)/C(=C\c3ccccc3)C(=N)N12` gave APOBEC3A inh -2, HCV core dimer 7, PRMT1 inh -2, HCV NS3 hel inh 43*, ABHD5-PLIN5 inh -8, APOBEC3G inh 2, NS3 hel confirm 69* and FID counter trip 8.
Screening O=C(O)c1ccc(Cl)c2c1C1C=CCC1C(c1ccccn1)N2 (stereo not drawn) returned APOBEC3A inh 91, HCV core dimer 11, HCV NS3 hel inh 63*, APOBEC3G inh 77, NS3 hel confirm 75* and FID counter trip 7.
For O=C(Nc1sc2c(c1-c1nc3ccccc3s1)CCNC2)C(F)F the results were PRMT1 inh 5.
Cc1nn(CC(=O)NCCc2cccs2)c(=O)c2nn(-c3ccccc3)c(C)c12 was read as APOBEC3A inh -1, HCV core dimer 28, PRMT1 inh 2, HCV NS3 hel inh 49*, ABHD5-PLIN5 inh 13, APOBEC3G inh 2, NS3 hel confirm -10 and FID counter trip -25.
O=C(COc1ccc(C(=O)NCC2CCCO2)cc1)Nc1cccc(C(F)(F)F)c1 (stereo not drawn) was read as APOBEC3A inh -7, HCV core dimer 2, PRMT1 inh -5, ABHD5-PLIN5 inh -2 and APOBEC3G inh 3.
CCc1cc(=O)oc2c3c(cc(OCC(=O)NC4CC4)c12)OC(C)(C)CC3 was read as APOBEC3A inh 0, HCV core dimer 0, PRMT1 inh 1, HCV NS3 hel inh 42*, ABHD5-PLIN5 inh -1, APOBEC3G inh 1, NS3 hel confirm -8 and FID counter trip -37.
